A short description of data set [1]: Stability of the compound assessed as conversion of prodrug to 3-[(2R,4S, 5R)-4-hydroxy-5-(hydroxymethyl)oxolan-2-yl]-6-(4-pentylphenyl)furo[2, 3-d]pyrimidin-2-one in presence of Dipeptidyl-peptidase 4, 20 % bovine serum and 2.5 uM DPPIV inhibitor vildagliptin. Format: physicochemical. The conditions noted are these: cattle. In outline: (§1)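 Prodrug conversion by purified DPPIV/CD26 or by human, bovine or murine serum (20% in PBS) was run with varying concentrations of vildagliptin. Prodrug, intermediate and parent were quantified by HPLC.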

Data set [2] can be described thus: Stability of the compound assessed as conversion of prodrug to 3-[(2R,4S, 5R)-4-hydroxy-5-(hydroxymethyl)oxolan-2-yl]-6-(4-pentylphenyl)furo[2, 3-d]pyrimidin-2-one in presence of Dipeptidyl-peptidase 4, 20 % murine serum and 2.5 uM DPPIV inhibitor vildagliptin. The data set is classed as physicochemical. The conditions noted are these: mouse. In outline:
as §1

Another data set concerns Caco-2. The experiment in a line: Stability in human CaCo-2 cells assessed as appearance of 3-[(2R,4S, 5R)-4-hydroxy-5-(hydroxymethyl)oxolan-2-yl]-6-(4-pentylphenyl)furo[2, 3-d]pyrimidin-2-one at the apical side of the cell. Format: ADME, cell-based. The note with it: in the assay text read “basolateral side” for “apical side”. The method, boiled down: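 CaCo-2 cells were seeded at 1.5 × 10⁵ cells/well in upper cups of dual-chamber 24-well trays in DMEM with 10% FBS and grown to confluence (~3 days). Upper medium was replaced with DMEM containing compound at 100 μM; bottom medium was replaced with PBS. Upper and bottom cups were sampled at 0-7 and 24 h into cold methanol and analysed by HPLC.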

Another data set deals with Mus musculus. The experiment in a line: Bioavailability in mouse assessed as fold increase in 3-[(2R,4S, 5R)-4-hydroxy-5-(hydroxymethyl)oxolan-2-yl]-6-(4-pentylphenyl)furo[2, 3-d]pyrimidin-2-one level within 0 to 180 mins administered by oral gavage. The data set is classed as ADME, organism-based. The conditions noted are these: in vivo. The method, boiled down: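 Female mice received equimolar single oral gavage doses (parent […]) in 0.5% carboxymethylcellulose. Three mice per time point were sacrificed at 15, 30, 45, 60, 90, 120 and 180 min. Plasma was analysed for parent compound by HPLC with fluorescence detection, using relative peak areas. Fold increase in parent plasma levels over 0-180 min was calculated relative to the parent compound.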

The nature of data set [3]: Cytotoxicity against HEL cells assessed as alteration of cell morphology. Format: cell-based. The conditions noted are these: human. The method, boiled down: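 Uninfected HEL fibroblasts were exposed to the test compounds. MCC is the minimal concentration giving microscopically detectable alteration of cell morphology.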
Data set [4] in a line: Aqueous solubility of the compound at 25 DegC after 24 hrs. The data set is classed as physicochemical. The conditions noted are these: water. The method, boiled down: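 Thermodynamic water solubility was measured at 25 °C after 24 h, typically as the mean of two measurements (variation <20%).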
A short description of data set [5]: Chemical stability of the compound in PBS buffer at pH 7.4 assessed as compound remaining after 24 hrs by HPLC. The data set is classed as physicochemical. The note with it: read-out: Stability. In outline:
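Prodrug was held in PBS pH 7.4 at room temperature for 24 h. Percent intact prodrug was determined by HPLC.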

In data set [6] the test system is Human alphaherpesvirus 3. The experiment in a line: Antiviral activity against Varicella zoster virus YS infected in HEL cells assessed as reduction in virus induced cytopathicity. The data set is classed as functional, organism-based. The conditions noted are these: Human alphaherpesvirus 3, YS. The method, boiled down: (§2)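 Confluent HEL fibroblast monolayers were infected with 20 PFU of VZV (Oka or YS strain). After 1-2 h adsorption, residual virus was removed and varying compound concentrations were added. Plaque formation was scored when untreated infected controls reached completion.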
In general terms: Damage to the host cells serves as the signal in cytopathic effect assays.

In data set [7] the test system is Human alphaherpesvirus 3. The experiment in a line: Antiviral activity against Varicella zoster virus OKA infected in HEL cells assessed as reduction in virus induced cytopathicity. The data set is classed as functional, organism-based. The note with it: Human alphaherpesvirus 3, OKA. The method, boiled down: as §2
Data set [8] is described as follows: Cytotoxicity against HEL cells assessed as inhibition of cell proliferation. Format: cell-based. The note with it: human.
Data set [9] can be described thus: Stability of the compound assessed as conversion of prodrug to 3-[(2R,4S, 5R)-4-hydroxy-5-(hydroxymethyl)oxolan-2-yl]-6-(4-pentylphenyl)furo[2, 3-d]pyrimidin-2-one in presence of Dipeptidyl-peptidase 4 and 2.5 uM DPPIV inhibitor vildagliptin. The data set is classed as physicochemical. In outline: as §1
Data set [10] is described as follows: Stability of the compound assessed as conversion of prodrug to 3-[(2R,4S, 5R)-4-hydroxy-5-(hydroxymethyl)oxolan-2-yl]-6-(4-pentylphenyl)furo[2, 3-d]pyrimidin-2-one in presence of Dipeptidyl-peptidase 4, 20 % human serum and 2.5 uM DPPIV inhibitor vildagliptin. The data set is classed as physicochemical. The method, boiled down:
as §1

Data set [11] is described as follows: Aqueous solubility of the compound at 25 DegC after 4 hrs. The data set is classed as physicochemical. The note with it: water.
Data set [12] is described as follows: Stability of the compound assessed as conversion of prodrug to 3-[(2R,4S, 5R)-4-hydroxy-5-(hydroxymethyl)oxolan-2-yl]-6-(4-pentylphenyl)furo[2, 3-d]pyrimidin-2-one in presence of Dipeptidyl-peptidase 4 and 20 % human serum. Format: physicochemical. In outline:
(§3)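 Prodrug at 50 μM in PBS (0.1% DMSO) at 37 °C; reaction started with purified CD26 (1.5 mU) or 20% human or bovine serum in PBS. Aliquots taken at time points were quenched in cold methanol on ice, centrifuged, and the supernatant analysed by reverse-phase RP-8 HPLC (NaH2PO4/heptanesulfonic acid pH 3.2 versus acetonitrile gradient) for prodrug, intermediates and parent.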

Data set [13] can be described thus: Stability of the compound assessed as conversion of prodrug to 3-[(2R,4S, 5R)-4-hydroxy-5-(hydroxymethyl)oxolan-2-yl]-6-(4-pentylphenyl)furo[2, 3-d]pyrimidin-2-one in presence of Dipeptidyl-peptidase 4 and 20 % bovine serum. The data set is classed as physicochemical. The conditions noted are these: cattle. The method, boiled down: as §3
Data set [14] is described as follows: Stability of the compound assessed as conversion of prodrug to 3-[(2R,4S, 5R)-4-hydroxy-5-(hydroxymethyl)oxolan-2-yl]-6-(4-pentylphenyl)furo[2, 3-d]pyrimidin-2-one in presence of Dipeptidyl-peptidase 4. The data set is classed as physicochemical. The method, boiled down:
as §3

In brackets after ≈: the same amount, converted by molar mass.

Broadly, the solubility is how much of the substance goes into solution per volume. A higher solubility goes with much dissolved substance. For orientation: EC50 means the midpoint of the concentration-response curve. Broadly, the CC50 is the concentration giving 50% cytotoxicity. As for `CCCCCc1ccc(-c2cc3cn([C@H]4C[C@H](O)[C@@H](COC(=O)[C@@H](NC(=O)[C@@H]5CCCN5C(=O)[C@@H](N)C(C)C)C(C)C)O4)c(=O)nc3o2)cc1`, the Activity entry is given as “Not Active” in [1]; “Not Active” in data set [2]; “Active” with Caco-2; “Not Active” in data set [9]; “Not Active” in data set [10]. In the data set with Mus musculus, the “fold change (FC)” value was 13. For the same compound, in data set [3], the MCC is greater than 2 µM. The amount in solution in data set [4] (solubility at 24 h) came to 1.2 mg/mL (≈ 1.73 mM). Also, the remaining at 24 h in data set [5] is greater than 95%. The concentration giving a half-maximal response (EC50) came to 0.154 µM in the data set on Human alphaherpesvirus 3 [6] and 0.089 µM with Human alphaherpesvirus 3 [7]. The CC50 in data set [8] was greater than 100 µM.

`CCCCCc1ccc(-c2cc3cn([C@H]4C[C@H](OC(=O)[C@@H](NC(=O)[C@@H]5CCCN5C(=O)[C@@H](N)C(C)C)C(C)C)[C@@H](COC(=O)[C@@H](NC(=O)[C@@H]5CCCN5C(=O)[C@@H](N)C(C)C)C(C)C)O4)c(=O)nc3o2)cc1`: the “fold change (FC)” value in the data set with Mus musculus turned out to be 12. Also, the MCC in [3] was greater than 5 µM. Further, the solubility at 24 h in data set [4] is 77 mg/mL (≈ 77.8 mM). Further, the remaining at 24 h in [5] is greater than 95%. The EC50 came out at 0.26 µM with Human alphaherpesvirus 3 [6] and 0.127 µM with Human alphaherpesvirus 3 [7]. For the same compound, the CC50 in data set [8] was determined as 50 µM.

With `CCCCCc1ccc(-c2cc3cn([C@H]4C[C@H](OC(=O)[C@@H](NC(=O)[C@@H]5CCCN5C(=O)[C@@H](N)C(C)C)C(C)C)[C@@H](CO)O4)c(=O)nc3o2)cc1`, in the data set with Mus musculus, the “fold change (FC)” value is listed as 7. For the same compound, the MCC in data set [3] is 60 µM. This compound showed a solubility at 24 h in data set [4] of 5.2 mg/mL (≈ 7.49 mM). Moreover, the remaining at 24 h in [5] is greater than 95%. The EC50 was 0.016 µM in the data set with Human alphaherpesvirus 3 [6] and 0.018 µM with Human alphaherpesvirus 3 [7]. Besides, in data set [8], the CC50 was 17 µM.

In the case of `CCCCCc1ccc(-c2cc3cn([C@H]4C[C@H](O)[C@@H](COC(=O)[C@H](CC(C)C)NC(=O)[C@@H]5CCCN5C(=O)[C@@H](N)C(C)C)O4)c(=O)nc3o2)cc1`, in the data set with Mus musculus, the “fold change (FC)” value was 11. Besides, in data set [3], the MCC was greater than 0.5 µM. The solubility at 4 h in data set [11] was found to be 14 mg/mL (≈ 19.8 mM). Besides, the remaining at 24 h in [5] was 69%. In addition, the figures for the concentration giving a half-maximal response (EC50) in the data set with Human alphaherpesvirus 3 [6] and in the data set on Human alphaherpesvirus 3 [7] were 0.006 µM and 0.009 µM, respectively. In addition, the CC50 in data set [8] is 31 µM. Also, the outcome in data set [12] and in [13] was Active.

On to `CCCCCc1ccc(-c2cc3cn([C@H]4C[C@H](O)[C@@H](COC(=O)[C@H](Cc5ccccc5)NC(=O)[C@@H]5CCCN5C(=O)[C@@H](N)C(C)C)O4)c(=O)nc3o2)cc1`, for which, in [3], the MCC was greater than 0.5 µM. Also, the solubility at 4 h in data set [11] is 1.1 mg/mL (≈ 1.48 mM). Moreover, in data set [5], the remaining at 24 h was 52%. Besides, the values for the EC50 with Human alphaherpesvirus 3 [6] and in the data set with Human alphaherpesvirus 3 [7] were 0.01 µM and 0.013 µM, respectively. Further, the cytotoxic concentration (CC50) in data set [8] came to 40 µM. Further, the result in data set [12] and in data set [13] was Active.

`CCCCCc1ccc(-c2cc3cn([C@H]4C[C@H](O)[C@@H](COC(=O)[C@H](C)NC(=O)[C@@H]5CCCN5C(=O)[C@@H](N)C(C)C)O4)c(=O)nc3o2)cc1`: the MCC in data set [3] is greater than 0.5 µM. The compound also yielded a solubility at 4 h in data set [11] of 6.1 mg/mL (≈ 9.16 mM). The remaining at 24 h in [5] was 74%. The EC50 in the data set with Human alphaherpesvirus 3 [6] is 0.003 µM; in the data set with Human alphaherpesvirus 3 [7], 0.006 µM. Further, the 50% cytotoxic concentration (CC50) in [8] is 44 µM. For the same compound, the result in data set [12] and in data set [13] was Active.

`CCCCCc1ccc(-c2cc3cn([C@H]4C[C@H](O)[C@@H](COC(=O)[C@@H](NC(=O)[C@@H]5CCCN5C(=O)[C@@H](N)CC(N)=O)C(C)C)O4)c(=O)nc3o2)cc1`: in data set [3], the MCC is greater than 5 µM. In [4], this compound displayed a solubility at 24 h of 39 mg/mL (≈ 55 mM). For the same compound, the remaining at 24 h in [5] was greater than 95%. For the same compound, the concentration for a half-maximal effect (EC50) turned out to be 0.085 µM with Human alphaherpesvirus 3 [6] and 0.042 µM in the data set on Human alphaherpesvirus 3 [7]. In addition, in [8], the CC50 amounted to 56 µM. In addition, the result in data set [14] was Active.

Turning to `CCCCCc1ccc(-c2cc3cn([C@H]4C[C@H](O)[C@@H](COC(=O)[C@@H](NC(=O)[C@@H]5CCCN5C(=O)[C@@H](N)CCCCN)C(C)C)O4)c(=O)nc3o2)cc1`, the “fold change (FC)” value with Mus musculus is 15. Besides, the MCC in data set [3] was greater than 5 µM. The solubility at 24 h in [4] turned out to be 55 mg/mL (≈ 76.1 mM). In addition, the remaining at 24 h in [5] was greater than 95%. The values for the EC50 in the data set with Human alphaherpesvirus 3 [6] and in the data set with Human alphaherpesvirus 3 [7] were 0.022 µM and 0.018 µM, respectively. The CC50 in data set [8] was determined as 29 µM. For the same compound, the outcome in data set [14] was Active.

Turning to `CCCCCc1ccc(-c2cc3cn([C@H]4C[C@H](O)[C@@H](COC(=O)[C@@H](NC(=O)[C@@H]5CCCN5C(=O)[C@@H](N)CC(=O)O)C(C)C)O4)c(=O)nc3o2)cc1`, the MCC in data set [3] is greater than 5 µM. In data set [4], this compound registered a solubility at 24 h of 15 mg/mL (≈ 21.1 mM). In addition, the remaining at 24 h in data set [5] was greater than 95%. The half-maximal effective concentration (EC50) stood at 0.073 µM in the data set on Human alphaherpesvirus 3 [6] and 0.032 µM in the data set on Human alphaherpesvirus 3 [7]. Moreover, the CC50 in data set [8] turned out to be 52 µM. For the same compound, the Activity entry is on record as “Active” in data set [14], “Not Active” in data set [12] and “Not Active” in data set [13].

As to `CCCCCc1ccc(-c2cc3cn([C@H]4C[C@H](O)[C@@H](CO)O4)c(=O)nc3o2)cc1` [CF1743], in [3], the MCC was greater than 20 µM. Besides, the solubility at 24 h in data set [4] was found to be 0.018 mg/mL (≈ 0.0452 mM).

Values taken from ChEMBL document CHEMBL1687922, “Dipeptidyl peptidase IV dependent water-soluble prodrugs of highly lipophilic bicyclic nucleoside analogues” (J Med Chem, 2011).
